Measured values taken from ChEMBL document CHEMBL1275331, “Discovery of a novel 5-HT(3) antagonist/5-HT(1A) agonist 3-amino-5,6,7,8-tetrahydro-2-{4-[4-(quinolin-2-yl)piperazin-1-yl]butyl}quinazolin-4(3H)-one (TZB-30878) as an orally bioavailable agent for irritable bowel syndrome” (J Med Chem, 2010).
Activity calls are given as the source filed them. The rule behind the calls is not given here.

Assays:
[1] = Displacement of [3H]DADLE from human recombinant delta2 opioid receptor
[2] = biological target: T1, 5-hydroxytryptamine receptor 1A (Homo sapiens, UniProt P08908); assay: Displacement of [3H]8-OH-DPAT from human 5HT1A receptor expressed in CHO cells by liquid scintillation counting; type: cell-based
T1 sequence (P08908 whole entry): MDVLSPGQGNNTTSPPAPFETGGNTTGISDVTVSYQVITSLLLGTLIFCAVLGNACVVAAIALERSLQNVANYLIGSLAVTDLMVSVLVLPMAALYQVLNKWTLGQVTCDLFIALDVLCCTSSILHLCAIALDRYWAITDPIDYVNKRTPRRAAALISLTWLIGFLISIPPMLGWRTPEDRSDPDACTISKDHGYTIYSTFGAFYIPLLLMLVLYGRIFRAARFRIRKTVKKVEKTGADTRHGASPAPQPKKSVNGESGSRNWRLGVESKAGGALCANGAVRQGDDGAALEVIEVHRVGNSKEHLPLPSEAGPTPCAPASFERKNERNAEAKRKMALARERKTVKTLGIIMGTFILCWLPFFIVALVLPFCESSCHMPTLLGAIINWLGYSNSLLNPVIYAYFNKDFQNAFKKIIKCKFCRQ
In short: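 CHO-cell membranes with human 5-HT1A were incubated with 0.25 nmol/L [3H]8-OH-DPAT (final) for 60 min at 27 °C. Buffer: 50 mM Tris-HCl, 10 mM MgSO4, 0.5 mM EDTA, 0.1% ascorbic acid, pH 7.4. Compound came from 270 μmol/L DMSO stock, diluted in buffer. Filtration was through GF/C presoaked in 0.3% polyethyleneimine, with two cold Tris washes. Run in duplicate or triplicate; percent inhibition of binding calculated.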

[3] = biological target: T1, 5-hydroxytryptamine receptor 1A; assay: Agonist activity at human cloned 5HT1A receptor expressed in CHO cells assessed as stimulation of [35S]GTPgammaS binding after 30 mins by liquid scintillation counting; type: functional, cell-based
In short: (§1)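 Membranes from CHO cells expressing human 5-HT1A were diluted in 20 mM HEPES/3 mM MgCl2/120 mM NaCl, pH 7.4. They were preincubated with 20 μM GDP and test drug for 20 min at 30 °C, then held on ice for 15 min. [35S]GTPγS (100 pM) was added for 30 min at 30 °C. Samples were filtered, washed with cold HEPES/MgCl2 buffer, and bound radioactivity counted; EC50 and Emax reported.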

[4] = biological target: T2, 5-hydroxytryptamine receptor 1A (Homo sapiens) (UniProt P08908); assay: Agonist activity at human cloned 5HT1A receptor expressed in CHO cells assessed as stimulation of [35S]GTPgammaS binding at 900 uL after 30 mins by liquid scintillation counting; type: functional, cell-based; in short: as §1
T2 sequence (whole entry): T1 sequence (P08908 whole entry)

[5] = biological target: T3, 5-hydroxytryptamine receptor 3A (Cavia porcellus) (UniProt O70212); assay: Inhibition of 5HT3 receptor-mediated contraction of guinea pig ileum at 0.1 umol/L after 20 mins relative to control; type: tissue-based
T3 sequence (whole entry): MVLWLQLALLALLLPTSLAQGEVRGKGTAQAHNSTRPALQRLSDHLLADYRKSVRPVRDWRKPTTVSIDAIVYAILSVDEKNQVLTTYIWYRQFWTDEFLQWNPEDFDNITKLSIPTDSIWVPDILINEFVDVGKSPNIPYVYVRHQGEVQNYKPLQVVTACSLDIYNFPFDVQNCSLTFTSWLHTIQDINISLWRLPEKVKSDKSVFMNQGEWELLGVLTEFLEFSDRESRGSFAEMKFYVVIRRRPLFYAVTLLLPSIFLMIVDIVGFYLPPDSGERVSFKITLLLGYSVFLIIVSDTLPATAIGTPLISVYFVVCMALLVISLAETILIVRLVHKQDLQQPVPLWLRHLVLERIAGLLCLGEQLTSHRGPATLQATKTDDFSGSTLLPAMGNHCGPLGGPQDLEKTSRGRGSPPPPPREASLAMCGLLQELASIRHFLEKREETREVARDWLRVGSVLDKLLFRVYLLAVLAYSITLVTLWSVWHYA
In short: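 Ileum strips in Tyrode solution at 37 °C, gassed 5% CO2/95% O2, isotonic contractions under 1 g load. After at least 3 stable contractions to 10 μM 2-methyl-5-HT, tissue exposed to compound or DMSO vehicle for 20 min, then 10 μM 2-methyl-5-HT re-added; contraction expressed as % inhibition of control.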

[6] = Ratio of drug level in brain to blood in Sprague-Dawley rat at 3 mg/kg, po after 2 hrs; type: ADME, organism-based; design: dose 3 mg/kg, route oral
In short: (§2)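 Rats dosed 3 mg/kg orally; total compound levels measured in brain and blood at 2, 4 and 8 h, brain/blood ratio derived. Mean ± SD of three rats.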

[7] = Ratio of drug level in brain to blood in Sprague-Dawley rat at 3 mg/kg, po after 4 hrs; type: ADME, organism-based; design: dose 3 mg/kg, route oral; in short: as §2
[8] = Drug level in Sprague-Dawley rat brain at 3 mg/kg, po after 8 hrs by HPLC analysis; type: ADME, organism-based; design: dose 3 mg/kg, route oral; conditions: read-out: Drug uptake
In short: (§3)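 Total compound concentration was measured in brain and blood at 2, 4 and 8 h after a single oral 3 mg/kg dose. Brain/blood ratio was also derived. Values are mean ± SD of three rats.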

[9] = Drug level in Sprague-Dawley rat blood at 3 mg/kg, po after 8 hrs by HPLC analysis; type: ADME, organism-based; design: dose 3 mg/kg, route oral; conditions: whole blood, read-out: Drug uptake; in short: as §3
[10] = Ratio of drug level in brain to blood in Sprague-Dawley rat at 3 mg/kg, po after 8 hrs; type: ADME, organism-based; design: dose 3 mg/kg, route oral; in short: as §2
Rattus norvegicus [11] = assay: Induction of 5HT1A receptor-mediated lower lip retraction behavior in rat at 10 mg/kg, iv after 30 mins; type: functional, organism-based; design: dose 10 mg/kg
In short: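 Rats were conditioned to test procedures over 2 weeks and acclimated to the test cage for 1 h. Vehicle was saline containing diluted HCl. Lower lip retraction and flat body posture were scored on a 0–3 scale at 5, 10, 20 and 30 min after dosing.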

Rattus norvegicus [12] = assay: Effect on 5HT1A receptor-mediated hypothermic effect in rat assessed as change in rectal temperature at 10 mg/kg, iv after 30 mins; type: functional, organism-based; design: dose 10 mg/kg
In short: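 Rats were conditioned over 2 weeks and acclimated to the cage for 1 h before dosing (vehicle: saline with diluted HCl). Rectal temperature was recorded with a thermistor probe inserted 3 cm, before and 30 min after administration. The change in temperature was reported.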

[13] = biological target: T4, Adrenergic receptor alpha-1 (Rattus norvegicus, UniProt P15823+P23944+P43140); assay: Inhibition of rat alpha1 adrenergic receptor
Adenosine receptor A2a = Adenosine receptor A2a (Homo sapiens, UniProt P29274); assay: Displacement of [3H]CGS21680 from human recombinant adenosine A2A receptor
[14] = biological target: T4, Adrenergic receptor alpha-1; assay: Displacement of [3H]prazosin from rat cerebral cortex alpha1 adrenergic receptor; type: tissue-based
[15] = biological target: Beta-1 adrenergic receptor (Homo sapiens, UniProt P08588); assay: Displacement of [3H](-)CGP12177 from human recombinant beta-1 adrenergic receptor
Histamine H2 receptor = Histamine H2 receptor (Homo sapiens, UniProt P25021); assay: Displacement of [125I]APT from human recombinant histamine H2 receptor
[16] = biological target: Muscarinic acetylcholine receptor M1 (Homo sapiens, UniProt P11229); assay: Displacement of [3H]pirenzepine from human recombinant muscarinic M1 receptor
[17] = biological target: Neuropeptide Y receptor type 2 (Homo sapiens, UniProt P49146); assay: Displacement of [125I]peptide YY from NPY2 receptor in human KAN-TS cells; type: cell-based
Sequence of Neuropeptide Y receptor type 2 (P49146 whole entry): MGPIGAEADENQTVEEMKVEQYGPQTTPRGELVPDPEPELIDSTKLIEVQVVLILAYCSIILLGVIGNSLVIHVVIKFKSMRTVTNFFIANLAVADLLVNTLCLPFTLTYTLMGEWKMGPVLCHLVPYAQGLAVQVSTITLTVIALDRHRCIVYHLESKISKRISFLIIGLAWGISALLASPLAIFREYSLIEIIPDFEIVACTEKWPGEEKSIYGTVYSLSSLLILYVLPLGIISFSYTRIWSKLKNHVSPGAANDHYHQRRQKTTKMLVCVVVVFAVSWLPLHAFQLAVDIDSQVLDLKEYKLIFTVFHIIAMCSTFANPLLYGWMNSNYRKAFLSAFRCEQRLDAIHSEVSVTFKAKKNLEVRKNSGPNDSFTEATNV

Sequence of Histamine H2 receptor (P25021 whole entry): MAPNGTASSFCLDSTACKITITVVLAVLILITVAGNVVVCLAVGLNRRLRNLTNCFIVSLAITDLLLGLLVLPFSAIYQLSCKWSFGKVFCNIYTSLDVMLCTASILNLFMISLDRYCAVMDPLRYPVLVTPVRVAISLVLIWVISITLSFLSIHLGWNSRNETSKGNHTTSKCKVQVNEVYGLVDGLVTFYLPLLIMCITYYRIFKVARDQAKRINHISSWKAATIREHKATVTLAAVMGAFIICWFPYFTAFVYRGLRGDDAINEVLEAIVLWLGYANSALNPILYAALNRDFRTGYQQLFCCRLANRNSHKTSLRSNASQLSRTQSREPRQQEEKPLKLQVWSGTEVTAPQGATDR
Sequence of Muscarinic acetylcholine receptor M1 (P11229 whole entry): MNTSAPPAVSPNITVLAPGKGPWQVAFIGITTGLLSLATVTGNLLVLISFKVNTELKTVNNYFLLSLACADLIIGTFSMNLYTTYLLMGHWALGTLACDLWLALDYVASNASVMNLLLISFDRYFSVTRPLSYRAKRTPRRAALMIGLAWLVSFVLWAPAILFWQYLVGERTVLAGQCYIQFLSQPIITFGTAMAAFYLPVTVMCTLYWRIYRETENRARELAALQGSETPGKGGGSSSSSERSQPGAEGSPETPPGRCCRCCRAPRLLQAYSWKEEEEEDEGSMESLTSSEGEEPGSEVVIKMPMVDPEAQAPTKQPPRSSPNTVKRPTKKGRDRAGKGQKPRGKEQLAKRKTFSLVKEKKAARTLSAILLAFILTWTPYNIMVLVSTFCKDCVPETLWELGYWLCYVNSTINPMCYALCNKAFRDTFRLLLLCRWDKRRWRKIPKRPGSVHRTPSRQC
Sequence of Beta-1 adrenergic receptor (P08588 whole entry): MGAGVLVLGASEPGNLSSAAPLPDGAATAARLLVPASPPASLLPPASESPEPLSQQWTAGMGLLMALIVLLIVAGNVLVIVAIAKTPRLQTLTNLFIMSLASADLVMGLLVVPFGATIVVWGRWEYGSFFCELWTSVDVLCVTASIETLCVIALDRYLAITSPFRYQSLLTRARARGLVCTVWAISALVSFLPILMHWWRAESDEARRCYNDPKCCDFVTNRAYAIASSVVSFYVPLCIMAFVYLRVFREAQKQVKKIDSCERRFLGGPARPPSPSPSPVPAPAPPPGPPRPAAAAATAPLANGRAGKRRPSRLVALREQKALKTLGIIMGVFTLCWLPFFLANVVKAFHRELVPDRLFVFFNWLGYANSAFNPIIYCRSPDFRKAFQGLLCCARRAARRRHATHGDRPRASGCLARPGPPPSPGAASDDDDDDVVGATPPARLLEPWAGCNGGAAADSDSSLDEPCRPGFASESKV
Sequence of Adenosine receptor A2a (P29274 whole entry): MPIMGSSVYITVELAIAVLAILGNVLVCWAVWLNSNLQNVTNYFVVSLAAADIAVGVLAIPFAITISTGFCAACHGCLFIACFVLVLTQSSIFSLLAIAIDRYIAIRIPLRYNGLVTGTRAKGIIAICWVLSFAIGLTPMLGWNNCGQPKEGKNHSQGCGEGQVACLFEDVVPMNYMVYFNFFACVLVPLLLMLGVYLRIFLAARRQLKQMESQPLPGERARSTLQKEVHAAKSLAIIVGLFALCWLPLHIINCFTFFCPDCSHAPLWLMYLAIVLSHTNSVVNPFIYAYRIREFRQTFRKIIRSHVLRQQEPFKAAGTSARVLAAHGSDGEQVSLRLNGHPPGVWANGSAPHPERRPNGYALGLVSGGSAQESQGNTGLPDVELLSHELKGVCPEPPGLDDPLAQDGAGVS

SMILES: Nn1c(CCCCN2CCN(c3ccc4ccccc4n3)CC2)nc2c(c1=O)CCCC2
- IC50 [1]: > 1000 nM
- IC50 [2]: 1.4 nM
- EC50 [3]: 22.3 nM
- Emax [4]: 99.8%
- inhibition [5]: 70.4%
- Kp at 2 h [6]: 2.56
- Kp at 4 h [7]: 4.4
- concentration at 8 h [8]: 56.4 nM
- concentration at 8 h [9]: 9.97 nM
- Kp at 8 h [10]: 6.54
- Activity (Rattus norvegicus [11]): Active
- deltaT (Rattus norvegicus [12]): -1.4 °C
- IC50 [13]: > 100 nM
- IC50 (Adenosine receptor A2a): > 1000 nM
- IC50 [14]: 1 ×10⁻⁶ mol/L
- IC50 [15]: > 1000 nM
- IC50 (Histamine H2 receptor): > 1000 nM
- IC50 [16]: > 1000 nM
- IC50 [17]: > 1000 nM
